Laboratory results from ChEMBL document CHEMBL1649571, “In vitro activity of TR-700, the active ingredient of the antibacterial prodrug TR-701, a novel oxazolidinone antibacterial agent” (2009).
Values after ≈ are worked out from the molar mass of the structure shown.

Legend:
Assay type in all cases: functional
Streptococcus agalactiae = assay: Antibacterial activity against Streptococcus agalactiae by CLSI M7-A7 broth microdilution method
In short: (§1)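 Reference broth microdilution MIC under aerobic conditions on recent (2005–2008) clinical isolates from U.S. and non-U.S. sites. QC strains run alongside, required to fall within published CLSI ranges.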

Staphylococcus aureus [1] = assay: Antibacterial activity against methicillin-susceptible Staphylococcus aureus by CLSI M7-A7 broth microdilution method; in short: as §1
Staphylococcus aureus [2] = assay: Antibacterial activity against methicillin-resistant Staphylococcus aureus by CLSI M7-A7 broth microdilution method; in short: as §1
Moraxella catarrhalis = assay: Antibacterial activity against Moraxella catarrhalis by CLSI M7-A7 broth microdilution method
In short: (§2)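 Recent (2005 to 2008) clinical isolates from U.S. (80%) and non-U.S. (20%) sites. Aerobic MICs were determined by CLSI reference broth microdilution, with quality control strains checked against the published CLSI ranges.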

Streptococcus pneumoniae [3] = assay: Antibacterial activity against penicillin-susceptible Streptococcus pneumoniae by CLSI M7-A7 broth microdilution method; in short: as §1
Staphylococcus aureus [4] = assay: Antibacterial activity against community-acquired methicillin-resistant Staphylococcus aureus by CLSI M7-A7 broth microdilution method; in short: as §1
Enterococcus faecalis [5] = assay: Antibacterial activity against vancomycin-resistant Enterococcus faecalis by CLSI M7-A7 broth microdilution method; in short: as §1
[6] = test system: Porphyromonas asaccharolytica; assay: Antibacterial activity against Porphyromonas asaccharolytica by CLSI M11-A7 agar dilution method
In short: (§3)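 Recent (2005 to 2008) clinical isolates. Anaerobes grown 48 h in an anaerobic glove box, with inoculum suspensions made in prereduced broth inside the box. A Steers replicator stamped the inoculum onto drug-supplemented agar. After absorption, plates were incubated 48 h at 37°C, then removed from the box and the MIC read. QC strains were run against the CLSI ranges.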

[7] = test system: Bacteroides thetaiotaomicron; assay: Antibacterial activity against Bacteroides thetaiotaomicron by CLSI M11-A7 agar dilution method; in short: as §3
[8] = test system: Staphylococcus epidermidis; assay: Antibacterial activity against methicillin-susceptible Staphylococcus epidermidis by CLSI M7-A7 broth microdilution method
Enterococcus faecium [9] = assay: Antibacterial activity against vancomycin-susceptible Enterococcus faecium by CLSI M7-A7 broth microdilution method; in short: as §1
Haemophilus influenzae = assay: Antibacterial activity against Haemophilus influenzae by CLSI M7-A7 broth microdilution method; in short: as §2
Streptococcus pneumoniae [10] = assay: Antibacterial activity against penicillin-resistant Streptococcus pneumoniae by CLSI M7-A7 broth microdilution method; in short: as §1
Prevotella sp. = assay: Antibacterial activity against Prevotella sp. by CLSI M11-A7 agar dilution method; in short: as §3
Enterococcus faecium [11] = assay: Antibacterial activity against vancomycin-resistant Enterococcus faecium by CLSI M7-A7 broth microdilution method; in short: as §1
Streptococcus pyogenes = assay: Antibacterial activity against Streptococcus pyogenes by CLSI M7-A7 broth microdilution broth microdilution method; in short: as §1
Parvimonas micra = assay: Antibacterial activity against Peptostreptococcus micros by CLSI M11-A7 agar dilution method; in short: as §3
Phocaeicola vulgatus = assay: Antibacterial activity against Bacteroides vulgatus by CLSI M11-A7 agar dilution method; in short: as §3
Clostridium perfringens = assay: Antibacterial activity against Clostridium perfringens by CLSI M11-A7 agar dilution method
In short: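 Reference agar dilution MIC on recent (2005–2008) clinical isolates. Cultures grown 48 h in an anaerobic glove box; inoculum suspended in prereduced broth inside the box and stamped by Steers replicator onto drug-supplemented agar. Plates incubated 48 h at 37°C before MIC reading. QC strains run alongside, required to fall within CLSI ranges.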

Bacteroides ovatus = assay: Antibacterial activity against Bacteroides ovatus by CLSI M11-A7 agar dilution method; in short: as §3
Streptococcus pneumoniae [12] = assay: Antibacterial activity against penicillin-intermediate Streptococcus pneumoniae by CLSI M7-A7 broth microdilution method; in short: as §1
Enterococcus faecalis [13] = assay: Antibacterial activity against vancomycin-susceptible Enterococcus faecalis by CLSI M7-A7 broth microdilution method; in short: as §1
[14] = test system: Staphylococcus epidermidis; assay: Antibacterial activity against methicillin-resistant Staphylococcus epidermidis by CLSI M7-A7 broth microdilution method; in short: as §1
[15] = test system: Peptostreptococcus anaerobius; assay: Antibacterial activity against Peptostreptococcus anaerobius by CLSI M11-A7 agar dilution method; in short: as §3
Bacteroides fragilis = assay: Antibacterial activity against Bacteroides fragilis by CLSI M11-A7 agar dilution method; in short: as §3

Q: Which results are given for `CC(=O)NC[C@H]1CN(c2ccc(N3CCOCC3)c(F)c2)C(=O)O1` [LINEZOLID]?
A: MIC50 (Streptococcus agalactiae): 2 µg/mL (≈ 5.93 µM); MIC90 (Streptococcus agalactiae): 2 µg/mL (≈ 5.93 µM); MIC50 (Staphylococcus aureus [1]): 2 µg/mL (≈ 5.93 µM); MIC90 (Staphylococcus aureus [1]): 4 µg/mL (≈ 11.9 µM); MIC50 (Staphylococcus aureus [2]): 2 µg/mL (≈ 5.93 µM); MIC90 (Staphylococcus aureus [2]): 4 µg/mL (≈ 11.9 µM); MIC50 (Moraxella catarrhalis): 8 µg/mL (≈ 23.7 µM); MIC90 (Moraxella catarrhalis): 8 µg/mL (≈ 23.7 µM); MIC50 (Streptococcus pneumoniae [3]): 1 µg/mL (≈ 2.96 µM); MIC90 (Streptococcus pneumoniae [3]): 1 µg/mL (≈ 2.96 µM); MIC50 (Staphylococcus aureus [4]): 2 µg/mL (≈ 5.93 µM); MIC90 (Staphylococcus aureus [4]): 4 µg/mL (≈ 11.9 µM); MIC50 (Enterococcus faecalis [5]): 2 µg/mL (≈ 5.93 µM); MIC90 (Enterococcus faecalis [5]): 2 µg/mL (≈ 5.93 µM); MIC50 [6]: 1 µg/mL (≈ 2.96 µM); MIC90 [6]: 2 µg/mL (≈ 5.93 µM); MIC [7]: 4 µg/mL (≈ 11.9 µM); MIC50 [7]: 4 µg/mL (≈ 11.9 µM); MIC90 [7]: 8 µg/mL (≈ 23.7 µM); MIC50 [8]: 1 µg/mL (≈ 2.96 µM); MIC90 [8]: 2 µg/mL (≈ 5.93 µM); MIC50 (Enterococcus faecium [9]): 2 µg/mL (≈ 5.93 µM); MIC90 (Enterococcus faecium [9]): 4 µg/mL (≈ 11.9 µM); MIC50 (Haemophilus influenzae): 16 µg/mL (≈ 47.4 µM); MIC90 (Haemophilus influenzae): 32 µg/mL (≈ 94.9 µM); MIC50 (Streptococcus pneumoniae [10]): 1 µg/mL (≈ 2.96 µM); MIC90 (Streptococcus pneumoniae [10]): 1 µg/mL (≈ 2.96 µM); MIC50 (Prevotella sp.): 2 µg/mL (≈ 5.93 µM); MIC90 (Prevotella sp.): 4 µg/mL (≈ 11.9 µM); MIC50 (Enterococcus faecium [11]): 2 µg/mL (≈ 5.93 µM); MIC90 (Enterococcus faecium [11]): 2 µg/mL (≈ 5.93 µM); MIC50 (Streptococcus pyogenes): 1 µg/mL (≈ 2.96 µM); MIC90 (Streptococcus pyogenes): 2 µg/mL (≈ 5.93 µM); MIC50 (Parvimonas micra): 1 µg/mL (≈ 2.96 µM); MIC90 (Parvimonas micra): 2 µg/mL (≈ 5.93 µM); MIC (Phocaeicola vulgatus): 2 µg/mL (≈ 5.93 µM); MIC50 (Phocaeicola vulgatus): 2 µg/mL (≈ 5.93 µM); MIC90 (Phocaeicola vulgatus): 4 µg/mL (≈ 11.9 µM); MIC50 (Clostridium perfringens): 2 µg/mL (≈ 5.93 µM); MIC90 (Clostridium perfringens): 4 µg/mL (≈ 11.9 µM); MIC50 (Bacteroides ovatus): 8 µg/mL (≈ 23.7 µM); MIC90 (Bacteroides ovatus): 8 µg/mL (≈ 23.7 µM); MIC50 (Streptococcus pneumoniae [12]): 1 µg/mL (≈ 2.96 µM); MIC90 (Streptococcus pneumoniae [12]): 1 µg/mL (≈ 2.96 µM); MIC50 (Enterococcus faecalis [13]): 2 µg/mL (≈ 5.93 µM); MIC90 (Enterococcus faecalis [13]): 2 µg/mL (≈ 5.93 µM); MIC50 [14]: 1 µg/mL (≈ 2.96 µM); MIC90 [14]: 2 µg/mL (≈ 5.93 µM); MIC50 [15]: 1 µg/mL (≈ 2.96 µM); MIC90 [15]: 2 µg/mL (≈ 5.93 µM); MIC (Bacteroides fragilis): 4 µg/mL (≈ 11.9 µM); MIC50 (Bacteroides fragilis): 4 µg/mL (≈ 11.9 µM); MIC90 (Bacteroides fragilis): 4 µg/mL (≈ 11.9 µM)

Q: What does the source list for `Cc1onc(-c2ccccc2)c1C(=O)N[C@@H]1C(=O)N2[C@@H]1SC(C)(C)[C@@H]2C(=O)O` [OXACILLIN]?
A: MIC50 (Staphylococcus aureus [1]): 0.25 µg/mL (≈ 0.623 µM); MIC90 (Staphylococcus aureus [1]): 0.5 µg/mL (≈ 1.25 µM); MIC50 (Staphylococcus aureus [2]): 32 µg/mL (≈ 79.7 µM); MIC90 (Staphylococcus aureus [2]): 32 µg/mL (≈ 79.7 µM); MIC50 (Staphylococcus aureus [4]): 32 µg/mL (≈ 79.7 µM); MIC90 (Staphylococcus aureus [4]): 32 µg/mL (≈ 79.7 µM); MIC50 [8]: 0.12 µg/mL (≈ 0.299 µM); MIC90 [8]: 0.25 µg/mL (≈ 0.623 µM); MIC50 [14]: 16 µg/mL (≈ 39.9 µM); MIC90 [14]: > 32 µg/mL

Q: Which MIC [6] does the source give for `C[C@@H](O)[C@H]1C(=O)N2C(C(=O)O)=C(SCCNC=N)C[C@H]12` [IMIPENEM ANHYDROUS] here?
A: The MIC was ≤ 0.03 µg/mL.

Q: What about the MIC50 [6] of the same compound?
A: The MIC50 was < 0.03 µg/mL.

Q: And the MIC90 [6]?
A: The MIC90 was 0.06 µg/mL (≈ 0.2 µM).

Q: And the MIC50 [7]?
A: Its MIC50 is 0.5 µg/mL (≈ 1.67 µM).

Q: What about the MIC90 [7] of the same compound?
A: The MIC90 was 1 µg/mL (≈ 3.34 µM).

Q: And the MIC50 (Prevotella sp.)?
A: The MIC50 was ≤ 0.06 µg/mL.

Q: And the MIC90 (Prevotella sp.)?
A: Its MIC90 is 1 µg/mL (≈ 3.34 µM).

Q: What about the MIC (Parvimonas micra) of the same compound?
A: The MIC was ≤ 0.03 µg/mL.

Q: And the MIC50 (Parvimonas micra)?
A: Its MIC50 is ≤ 0.03 µg/mL.

Q: What about the MIC90 (Parvimonas micra) of the same compound?
A: Its MIC90 is ≤ 0.03 µg/mL.

Q: And the MIC (Phocaeicola vulgatus)?
A: Its MIC is 0.25 µg/mL (≈ 0.835 µM).

Q: And the MIC50 (Phocaeicola vulgatus)?
A: The MIC50 was 0.25 µg/mL (≈ 0.835 µM).

Q: And the MIC90 (Phocaeicola vulgatus)?
A: Its MIC90 is 0.5 µg/mL (≈ 1.67 µM).

Q: What about the MIC50 (Clostridium perfringens) of the same compound?
A: Its MIC50 is 0.12 µg/mL (≈ 0.401 µM).

Q: What about the MIC90 (Clostridium perfringens) of the same compound?
A: Its MIC90 is 0.5 µg/mL (≈ 1.67 µM).

Q: And the MIC50 (Bacteroides ovatus)?
A: Its MIC50 is 0.25 µg/mL (≈ 0.835 µM).

Q: What about the MIC90 (Bacteroides ovatus) of the same compound?
A: Its MIC90 is 0.5 µg/mL (≈ 1.67 µM).

Q: And the MIC50 [15]?
A: Its MIC50 is 0.06 µg/mL (≈ 0.2 µM).

Q: And the MIC90 [15]?
A: Its MIC90 is 1 µg/mL (≈ 3.34 µM).

Q: What about the MIC (Bacteroides fragilis) of the same compound?
A: The MIC was 0.12 µg/mL (≈ 0.401 µM).

Q: What about the MIC50 (Bacteroides fragilis) of the same compound?
A: The MIC50 was 0.12 µg/mL (≈ 0.401 µM).

Q: What about the MIC90 (Bacteroides fragilis) of the same compound?
A: Its MIC90 is 0.5 µg/mL (≈ 1.67 µM).
